Assay results as given in article PMC9643156 (Acta Pharmaceutica Sinica. B, 2022).

Key:
[1] = test system: LNCaP, 22RV1 and LNCaP-ENZR cells; assay: Viability screen of 197 compounds in PCa cells; format: cell-based; conditions: 20 μmol/L, 72 h, 22RV1, LNCaP-ENZR cells
[2] = test system: 22RV1 orthotopic xenografts; assay: 22RV1 orthotopic xenografts; format: in vivo, BALB/c-nude mice; conditions: LLU-206 25 mg/kg i.v.; ENZ 10 mg/kg p.o.
Summary of the method: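 Mice aged 6–8 weeks carried 22RV1 tumours implanted orthotopically in the prostate. Tumour growth was followed by bioluminescence imaging and analysed as average fluorescence values, n = 6 per group. Relative tumour weight was recorded at the end. Paraffin-embedded tumours were H&E-stained and stained for Ki-67 by IHC; Ki-67 and necrotic area were quantified by image analysis. Data are mean ± SEM, one-way ANOVA with Tukey.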

LNCaP-ENZR xenografts = assay: LNCaP-ENZR subcutaneous xenografts; format: in vivo, NOD-SCID mice; conditions: LLU-206 10, 25 mg/kg via tail vein; ENZ 10 mg/kg by gavage

CNC(=O)c1ccc(N2C(=S)N(c3cnc(C#N)c(C(F)(F)F)c3)C(=O)C23CCC3)cc1F [ARN-509, apalutamide]
anti-PCa activity / inhibition of proliferation in the viability screen [1]: no significant inhibition

CC(O)c1cc(C(=O)N[C@@H](C)Cn2ccc(-c3ccc(C#N)c(Cl)c3)n2)[nH]n1 (stereo partly shown) [ODM-201, darolutamide]
anti-PCa activity / inhibition of proliferation in the viability screen [1]: no significant inhibition

CNC(=O)c1ccc(N2C(=S)N(c3ccc(C#N)c(C(F)(F)F)c3)C(=O)C2(C)C)cc1F [ENZ, Enzalutamide]
growth of 22RV1 orthotopic xenografts [2]: exhibited resistance | antitumor activity in LNCaP-ENZR xenografts (tumor volume, tumor weight, serum PSA) (LNCaP-ENZR xenografts): completely resistant
